Measurements from ChEMBL document CHEMBL1155130, “Selective angiotensin II AT2 receptor agonists: Benzamide structure-activity relationships” (Bioorg Med Chem, 2008).
pKi: −log10 of the molar value. The source made the active and inactive calls. The calls are words filed in the database; no cut-off is given here.

Experiments:
[1] = target: T1, Type-1 angiotensin II receptor A (Rattus norvegicus, UniProt P25095); assay: Displacement of [125]Ang2 from AT1 receptor in rat liver membrane; type: cell membranes
T1 sequence (P25095 whole entry): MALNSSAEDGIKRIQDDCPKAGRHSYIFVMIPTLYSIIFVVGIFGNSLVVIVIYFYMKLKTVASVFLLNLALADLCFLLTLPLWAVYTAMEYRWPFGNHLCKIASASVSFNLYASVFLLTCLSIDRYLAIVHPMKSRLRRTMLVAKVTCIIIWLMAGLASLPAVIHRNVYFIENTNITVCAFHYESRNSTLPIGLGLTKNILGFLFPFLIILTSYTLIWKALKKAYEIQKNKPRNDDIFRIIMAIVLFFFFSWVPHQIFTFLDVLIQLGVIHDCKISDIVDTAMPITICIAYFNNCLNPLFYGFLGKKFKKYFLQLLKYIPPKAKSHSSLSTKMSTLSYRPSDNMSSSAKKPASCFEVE
Summary of the method: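 Rat liver membranes (5 mg original tissue per tube) incubated with [125I]Ang II (80,000–85,000 cpm, 0.03 nM) and varying test concentrations in 50 mM Tris–HCl pH 7.4, 100 mM NaCl, 10 mM MgCl2, 1 mM EDTA, 0.025% bacitracin, 0.2% BSA; 25 °C, 2 h. GF/B filtration, gamma counting; one-site fit; triplicate.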

AT2 receptor = AT2 receptor (Sus scrofa, UniProt A0A4X1W622); assay: Displacement of [125]Ang2 from AT2 receptor in pig uterus membrane; type: cell membranes
NG108-15 = assay: Effect on cellular morphology of mouse rat hybrid NG108-15 cells assessed as induction of neurite outgrowth; type: functional, cell-based
Summary of the method: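 NG108-15 cells (passage 18–28) grown in DMEM/10% FBS/HAT/gentamycin, 37 °C, 7% CO2. Plated at 3.6 × 10^4 cells per 35 mm dish, dosed daily for 3 days starting 24 h after plating, ± AT2 antagonist PD 123,319 added 30 min before. Phase-contrast micrographs on day 4. Cells with a neurite longer than one cell body counted as % of total (≥290 cells). Three independent experiments, duplicates, mean ± SEM.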

Compound: CCCCOC(=O)NS(=O)(=O)c1sc(CC(C)C)cc1-c1ccc(C(=O)N(CC)CC)cc1
- pKi [1]: < 5.00
- pKi (AT2 receptor): 8.52
- Activity (NG108-15): Active

Compound: CCCCOC(=O)NS(=O)(=O)c1sc(CC(C)C)cc1-c1ccc(C(=O)N(C)Cc2ccccc2)cc1
- pKi [1]: < 5.00
- pKi (AT2 receptor): 7.50

Compound: CCCCOC(=O)NS(=O)(=O)c1sc(CC(C)C)cc1-c1ccc(Cn2c(CC)nc3c(C)cc(C)nc32)cc1
- pKi [1]: 8.96
- pKi (AT2 receptor): 8.70

Compound: CCCCOC(=O)NS(=O)(=O)c1sc(CC(C)C)cc1-c1ccc(C(=O)NC(C)C)cc1
- pKi [1]: < 5.00
- pKi (AT2 receptor): 8.59

Compound: CCCCOC(=O)NS(=O)(=O)c1ccc(CC(C)C)cc1-c1ccc(C(=O)N(CC)CC)cc1
- pKi [1]: < 5.00
- pKi (AT2 receptor): 6.84

Compound: CCCCOC(=O)NS(=O)(=O)c1ccc(Oc2ccccc2)cc1-c1ccc(C(=O)N(CC)CC)cc1
- pKi [1]: < 5.00
- pKi (AT2 receptor): 7.04

Compound: CCCCOC(=O)NS(=O)(=O)c1sc(CC(C)C)cc1-c1ccc(C(=O)NC2CC2)cc1
- pKi [1]: < 5.00
- pKi (AT2 receptor): 7.98

Compound: CCCCOC(=O)NS(=O)(=O)c1ccc(CC(C)C)cc1-c1ccc(Cn2c(CC)nc3c(C)cc(C)nc32)cc1
- pKi [1]: 8.68
- pKi (AT2 receptor): 9.15

Compound: CCCCOC(=O)NS(=O)(=O)c1sc(CC(C)C)cc1-c1ccc(C(=O)NCc2ccccc2)cc1
- pKi [1]: < 5.00
- pKi (AT2 receptor): 9.00
- Activity (NG108-15): Active

Compound: CCCCOC(=O)NS(=O)(=O)c1sc(CC(C)C)cc1-c1ccc(CC(=O)N(C)C)cc1
- pKi [1]: < 5.00
- pKi (AT2 receptor): 8.15

Compound: CCCCOC(=O)NS(=O)(=O)c1cc(CC(C)C)ccc1-c1ccc(C(=O)N(CC)CC)cc1
- pKi [1]: < 5.00
- pKi (AT2 receptor): 6.91

Compound: CCCCOC(=O)NS(=O)(=O)c1sc(CC(C)C)cc1-c1ccc(C(=O)N2CCCC2)cc1
- pKi [1]: < 5.00
- pKi (AT2 receptor): 8.19

Compound: CCCCOC(=O)NS(=O)(=O)c1ccc(Cc2ccccc2)cc1-c1ccc(C(=O)N(CC)CC)cc1
- pKi [1]: < 5.00
- pKi (AT2 receptor): 6.79

Compound: CCCCOC(=O)NS(=O)(=O)c1sc(CC(C)C)cc1-c1ccc(C(=O)Nc2nccs2)cc1
- pKi [1]: < 5.00
- pKi (AT2 receptor): 7.96

Compound: CCCCOC(=O)NS(=O)(=O)c1sc(CC(C)C)cc1-c1ccc(C(=O)N2CCCCC2)cc1
- pKi [1]: < 5.00
- pKi (AT2 receptor): 8.49

Compound: CCCCOC(=O)NS(=O)(=O)c1sc(CC(C)C)cc1-c1ccc(C(=O)NC2CCCCC2)cc1
- pKi [1]: < 5.00
- pKi (AT2 receptor): 8.19

Compound: CCCCOC(=O)NS(=O)(=O)c1sc(CC(C)C)cc1-c1ccc(C(N)=O)cc1
- pKi [1]: < 5.00
- pKi (AT2 receptor): 6.98

Compound: CCCCOC(=O)NS(=O)(=O)c1sc(CC(C)C)cc1-c1ccc(CN(C)C(C)=O)cc1
- pKi [1]: < 5.00
- pKi (AT2 receptor): 8.06

Compound: CCCCOC(=O)NS(=O)(=O)c1ccc(-c2ccccc2)cc1-c1ccc(C(=O)N(CC)CC)cc1
- pKi [1]: < 5.00
- pKi (AT2 receptor): 7.28
- Activity (NG108-15): Active

Compound: CCCCOC(=O)NS(=O)(=O)c1sc(CC(C)C)cc1-c1ccc(C(=O)N2CCOCC2)cc1
- pKi [1]: < 5.00
- pKi (AT2 receptor): 6.46

Compound: CCCCOC(=O)NS(=O)(=O)c1sc(CC(C)C)cc1-c1ccc(Cn2ccnc2)cc1 [BULOXIBUTID]
- pKi [1]: < 5.00

Compound: CCCCOC(=O)NS(=O)(=O)c1sc(CC(C)C)cc1-c1ccc(C(=O)N(C)C)cc1
- pKi [1]: < 5.00
- pKi (AT2 receptor): 7.43

Compound: CCCCOC(=O)NS(=O)(=O)c1ccccc1-c1ccc(C(=O)N(CC)CC)cc1
- pKi [1]: < 5.00
- pKi (AT2 receptor): 6.40

Compound: CCCCOC(=O)NS(=O)(=O)c1cc(Cc2ccccc2)ccc1-c1ccc(C(=O)N(CC)CC)cc1
- pKi [1]: < 5.00
- pKi (AT2 receptor): 6.52

Compound: CCCCOC(=O)NS(=O)(=O)c1ccc(CC(C)C)cc1-c1ccc(Cn2ccnc2)cc1
- pKi [1]: < 5.00
